Residues, ends and D or L forms follow the SMILES beside them. No end group written: not given here. *: point of attachment. DOTA = O=C(O)CN1CCN(CC(=O)O)CCN(CC(=O)*)CCN(CC(=O)O)CC1

This is an account of results in publication PMC6130848 (Circulation. Cardiovascular imaging, 2018).

The conditions of data set [1]: tissue and species not stated; cited from earlier work.
For data set [2] the following is noted: 20MHz, 37°C; cited from earlier work.
In data set [3] the test system is vessel wall tropoelastin of ApoE^-/- mice. Particulars: feed or water, 40 mg/kg, 2016 h.
Data set [4] shares this test system. Particulars: 2016 h.
Another data set relates to diseased vessel sections. Details: species or system mouse. Particulars: 200nM, 24h, 4°C. The gist of the method: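 Vessel sections incubated with rhodamine-labelled tropoelastin-binding peptide (200nM solution) for 24h at 4°C, then counterstained for nuclei with Hoechst (1:3000, 15 min, room temperature). Kept shielded from light throughout and mounted in Mowiol medium containing 2.5% DABCO. Read-out by fluorescent microscopy.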

Data set [5] has as its system tropoelastin, mature elastin, collagen I, fibronectin, human serum albumin. Type of data set: binding. Particulars: Eu-labelled probes, in vitro.
Another data set has as its target T1, tropoelastin (Homo sapiens, UniProt P15502).
T1 sequence (P15502 27-786): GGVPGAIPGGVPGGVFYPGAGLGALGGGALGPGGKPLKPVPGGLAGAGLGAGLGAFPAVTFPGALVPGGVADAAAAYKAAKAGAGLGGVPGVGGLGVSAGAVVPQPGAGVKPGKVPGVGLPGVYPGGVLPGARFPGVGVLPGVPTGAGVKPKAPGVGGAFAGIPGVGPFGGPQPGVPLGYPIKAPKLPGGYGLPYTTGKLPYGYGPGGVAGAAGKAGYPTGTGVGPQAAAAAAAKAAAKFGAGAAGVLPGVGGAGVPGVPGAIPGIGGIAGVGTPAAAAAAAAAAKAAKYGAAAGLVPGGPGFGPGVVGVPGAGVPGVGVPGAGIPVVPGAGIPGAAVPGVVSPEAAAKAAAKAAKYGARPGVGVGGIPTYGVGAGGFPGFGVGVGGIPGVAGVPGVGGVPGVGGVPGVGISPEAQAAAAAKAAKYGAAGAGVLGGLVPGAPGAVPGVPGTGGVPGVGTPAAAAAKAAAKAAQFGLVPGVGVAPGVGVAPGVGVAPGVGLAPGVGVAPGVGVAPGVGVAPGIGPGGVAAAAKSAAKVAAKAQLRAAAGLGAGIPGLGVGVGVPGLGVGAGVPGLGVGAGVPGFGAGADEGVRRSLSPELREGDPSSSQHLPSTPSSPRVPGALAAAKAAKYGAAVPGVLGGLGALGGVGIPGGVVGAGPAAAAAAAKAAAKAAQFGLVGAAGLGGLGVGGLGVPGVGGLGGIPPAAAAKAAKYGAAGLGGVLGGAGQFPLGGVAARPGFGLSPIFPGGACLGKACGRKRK
Type of data set: binding.

The format of data set [6] is in vivo. The settings on record: biodistribution of ^64Cu-labeled probes.

Regarding “{DOTA}-VVGSPSAQDEASPLS [(^64Cu –DOTA)-VVGS]”, the uptake in data set [1] was 7.2 %ID/g. For the compound `O=C([O-])CN(CCN(CC(=O)[O-])CC(=O)O)CCN(CC(=O)[O-])CC(=O)O.[Gd+3]` [Gd-DTPA], the “relaxivity r1” value in data set [2] was 4.02 mM⁻¹ s⁻¹.

Consider `CC[C@H](C)C(=O)O[C@H]1C[C@H](O)C=C2C=C[C@H](C)[C@H](CC[C@@H](O)C[C@@H](O)CC(=O)O)[C@H]21` [statin, pravastatin], for which, in data set [3], the “% tropoelastin (immunopositive area/vessel wall area)” value is 11.41±0.35%. Moreover, the “vessel wall tropoelastin concentration (western blotting)” value in data set [4] came to 1.17±0.09 mg/gr tissue. Regarding VVGSPSAQDEASPLS, the “fluorescent signal in tropoelastin-rich areas of diseased vessels” value in the data set with diseased vessel sections was “fluorescent signal”. Take `CC(C)C[C@H](NC(=O)[C@@H]1CCCN1C(=O)[C@H](CO)NC(=O)[C@H](C)NC(=O)[C@H](CCC(=O)O)NC(=O)[C@H](CC(=O)O)NC(=O)[C@H](CCC(N)=O)NC(=O)[C@H](C)NC(=O)[C@H](CO)NC(=O)[C@@H]1CCCN1C(=O)[C@H](CO)NC(=O)CNC(=O)[C@@H](NC(=O)[C@@H](NC(=O)CN1CCN(CC(=O)O)CCN(CC(=O)O)CCN(CC(=O)O)CC1)C(C)C)C(C)C)C(=O)N[C@@H](CO)C(=O)O` [(Eu-DOTA)-VVGS] ({DOTA}-VVGSPSAQDEASPLS-OH): the “selectivity towards tropoelastin compared with collagen I, fibronectin and HSA” value in data set [5] is given as “high selectivity”. The compound also gave a binding to tropoelastin at tropoelastin of 64±7%. Taken in the same sequence, the figures for `CC(C)[C@H](NC(=O)[C@H](Cc1c[nH]cn1)NC(=O)[C@H](CC(=O)O)NC(=O)[C@@H]1CCCN1C(=O)[C@H](Cc1ccc(O)cc1)NC(=O)[C@@H](N)CCCCNC(=O)CN1CCN(CC(=O)O)CCN(CC(=O)O)CCN(CC(=O)O)CC1)C(=O)N[C@@H](CCC(N)=O)C(=O)N[C@@H](Cc1ccc(O)cc1)C(=O)N[C@H](C(=O)N[C@@H](Cc1c[nH]cn1)C(=O)N[C@@H](Cc1ccc(O)cc1)C(=O)O)[C@@H](C)O` [K(Eu-DOTA)-YPDH] (H-K(DOTA)YPDHVQYTHY-OH) were “high selectivity” and 84± 4%. With `CC(C)[C@H](NC(=O)[C@H](Cc1c[nH]cn1)NC(=O)[C@H](CC(=O)O)NC(=O)[C@@H]1CCCN1C(=O)[C@H](Cc1ccc(O)cc1)NC(=O)[C@@H](N)CCCCNC(=O)CN1CCN(CC(=O)O)CCN(CC(=O)O)CCN(CC(=O)O)CC1)C(=O)N[C@@H](CCC(N)=O)C(=O)N[C@@H](Cc1ccc(O)cc1)C(=O)N[C@H](C(=O)N[C@@H](Cc1c[nH]cn1)C(=O)N[C@@H](Cc1ccc(O)cc1)C(=O)O)[C@@H](C)O` [K(^64Cu-DOTA)-YPDH, metal not drawn] (H-K(DOTA)YPDHVQYTHY-OH), the liver uptake entry in data set [6] is given as “some liver uptake”.
